Test results reported in ChEMBL document CHEMBL3351777, “Further studies on pyrazolo[1',5':1,6]pyrimido[4,5-d]pyridazin-4(3H)-ones as potent and selective human A1 adenosine receptor antagonists” (Eur J Med Chem, 2015).
Calls of active or inactive are those of the source. The rule behind the calls is not given here.

Assays:
[1] = species on record: Mus musculus; experiment: Toxicity in Swiss albino mouse assessed as change in gross behavior by rotarod test relative to control; type: organism-based; details: in vivo
Outline: (§1)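 Male Swiss albino mice on the rota-rod, counting falls from the rotating rod at the doses used in passive avoidance. Compared with saline- and CMC-treated mice.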

[2] = target: T1, Adenosine receptor A2a (Homo sapiens, UniProt P29274); experiment: Displacement of [3H]NECA from human adenosine A2A receptor expressed in CHO cells at 10 uM after 120 mins; type: cell-based
T1 sequence (P29274 whole entry): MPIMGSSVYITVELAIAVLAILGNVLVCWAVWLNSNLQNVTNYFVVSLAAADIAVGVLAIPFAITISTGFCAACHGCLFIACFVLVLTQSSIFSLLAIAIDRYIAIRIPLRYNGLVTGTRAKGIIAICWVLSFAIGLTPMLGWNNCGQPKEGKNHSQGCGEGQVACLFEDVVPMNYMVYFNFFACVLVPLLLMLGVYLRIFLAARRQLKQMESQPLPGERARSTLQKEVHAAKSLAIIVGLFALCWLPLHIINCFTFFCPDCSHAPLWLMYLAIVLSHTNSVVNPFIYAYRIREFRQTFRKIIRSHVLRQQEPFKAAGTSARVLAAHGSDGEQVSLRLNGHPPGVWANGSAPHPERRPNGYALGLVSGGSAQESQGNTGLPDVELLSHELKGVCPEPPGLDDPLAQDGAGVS

[3] = target: T2, Adenosine receptor A1 (Homo sapiens, UniProt P30542); experiment: Displacement of [3H]DPCPX from human adenosine A1 receptor expressed in CHO cells after 120 mins; type: cell-based
T2 sequence (P30542 whole entry): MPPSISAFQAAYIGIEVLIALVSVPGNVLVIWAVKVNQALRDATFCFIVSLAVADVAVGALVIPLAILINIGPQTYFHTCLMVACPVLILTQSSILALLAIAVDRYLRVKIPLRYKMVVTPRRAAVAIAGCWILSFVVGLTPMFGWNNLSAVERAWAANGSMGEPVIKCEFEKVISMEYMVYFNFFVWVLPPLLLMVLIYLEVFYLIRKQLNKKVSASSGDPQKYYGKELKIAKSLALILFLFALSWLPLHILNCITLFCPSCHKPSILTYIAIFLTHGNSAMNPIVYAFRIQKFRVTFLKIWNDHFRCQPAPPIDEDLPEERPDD

[4] = species on record: Mus musculus; experiment: Toxicity in Swiss albino mouse assessed as change in motor coordination by measuring number of falls from the rotating rod by rotarod test relative to control; type: organism-based; details: in vivo; outline: as §1
[5] = target: T3, Adenosine receptor A3 (Homo sapiens) (UniProt P0DMS8); experiment: Displacement of [125I]AB-MECA from human adenosine A3 receptor expressed in CHO cells at 10 uM after 120 mins; type: cell-based
T3 sequence (whole entry): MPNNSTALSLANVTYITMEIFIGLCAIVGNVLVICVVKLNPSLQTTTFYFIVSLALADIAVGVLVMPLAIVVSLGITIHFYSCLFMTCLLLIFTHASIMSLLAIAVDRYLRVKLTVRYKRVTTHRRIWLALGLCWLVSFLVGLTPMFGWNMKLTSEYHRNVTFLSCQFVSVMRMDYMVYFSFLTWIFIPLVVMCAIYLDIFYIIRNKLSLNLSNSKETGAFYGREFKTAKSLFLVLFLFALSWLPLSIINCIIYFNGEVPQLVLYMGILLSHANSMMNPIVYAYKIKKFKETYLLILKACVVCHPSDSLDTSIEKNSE

[6] = target: T4, Adenosine receptor A1 (Homo sapiens) (UniProt P30542); experiment: Displacement of [3H]DPCPX from human adenosine A1 receptor expressed in CHO cells at 10 uM after 120 mins; type: cell-based
T4 sequence (whole entry): T2 sequence (P30542 whole entry)

[7] = target: T4, Adenosine receptor A1 (Homo sapiens); experiment: Antagonist activity at human recombinant adenosine A1 receptor expressed in CHO cells assessed as inhibition of NECA-induced cAMP accumulation at 1 nM to 10 uM after 15 mins by liquid scintillation spectrometry; type: functional, cell-based
Outline: (§2)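 Human A1-transfected CHO cells, preincubated 15 min at 37 °C with ADA (1 U/mL) and Ro20-1724 (20 μM). Cells received 1 μM forskolin plus 100 nM NECA, with or without compound (1 nM–10 μM), for 15 min. Stopped with 0.4 N HCl and neutralized with KOH. cAMP was measured by [3H]cAMP (2 nM) binding-protein competition, 150 min at 0 °C, with filtration and scintillation counting. Levels are % of forskolin (100%). Mean ± SEM of ≥3 experiments in duplicate.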

[8] = target: T5, Adenosine receptor A3 (Homo sapiens, UniProt P0DMS8); experiment: Displacement of [125I]AB-MECA from human adenosine A3 receptor expressed in CHO cells after 120 mins; type: cell-based
T5 sequence (P0DMS8 whole entry): T3 sequence (whole entry)

[9] = target: T1, Adenosine receptor A2a; experiment: Displacement of [3H]NECA from human adenosine A2A receptor expressed in CHO cells after 120 mins; type: cell-based
[10] = target: T2, Adenosine receptor A1; experiment: Antagonist activity at human recombinant adenosine A1 receptor expressed in CHO cells assessed as inhibition of NECA-induced cAMP accumulation after 15 mins by liquid scintillation spectrometry; type: functional, cell-based; outline: as §2
[11] = target: T6, Adenosine receptor A2b (Homo sapiens) (UniProt P29275); experiment: Antagonist activity at human recombinant adenosine A2B receptor expressed in CHO cells assessed as inhibition of NECA-induced cAMP accumulation at 10 uM after 15 mins by liquid scintillation spectrometry; type: functional, cell-based; design: scale not given: the % may be the effect or the level left
T6 sequence (whole entry): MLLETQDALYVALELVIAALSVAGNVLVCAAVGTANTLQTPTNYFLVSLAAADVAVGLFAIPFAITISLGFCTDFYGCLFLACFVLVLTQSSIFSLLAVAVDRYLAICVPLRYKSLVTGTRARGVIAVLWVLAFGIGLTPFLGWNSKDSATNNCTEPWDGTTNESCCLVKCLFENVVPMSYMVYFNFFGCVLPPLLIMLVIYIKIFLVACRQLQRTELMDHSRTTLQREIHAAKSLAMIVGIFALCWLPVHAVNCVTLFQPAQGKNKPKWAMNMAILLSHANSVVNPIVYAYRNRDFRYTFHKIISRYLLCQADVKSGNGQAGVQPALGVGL
Outline: (§3)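 CHO cells expressing human A2B receptor, plated about 30000 per well and used after 24 h. Preincubated 15 min at 37 °C in DMEM with ADA (1 U/mL) and Ro20-1724 (20 μM). Compound at 10 μM was tested alone or with an EC50 concentration of NECA determined the same day. cAMP was measured by [3H]cAMP competition with bovine adrenal binding protein. Output is % of cAMP production versus agonist maximal effect.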

[12] = target: T6, Adenosine receptor A2b (Homo sapiens); experiment: Agonist activity at human recombinant adenosine A2B receptor expressed in CHO cells assessed as cAMP accumulation at 10 uM after 15 mins by liquid scintillation spectrometry (reference value: 50%); type: functional, cell-based; outline: as §3
[13] = tested on: Mus musculus; experiment: Antiamnesic activity in Swiss albino mouse CPA-induced amnesia model assessed as time taken to enter dark compartment during training session at 3 mg/kg, ip administered 30 mins prior to session by passive avoidance test (reference value: 16.6 +/- 4.1 secs); type: functional; details: route intraperitoneal
[14] = tested on: Mus musculus; experiment: Antiamnesic activity in Swiss albino mouse CPA-induced amnesia model assessed as time taken to enter dark compartment during retention session at 3 mg/kg, ip administered 30 mins prior to session by passive avoidance test (reference value: 61.2 +/- 9.0 secs); type: functional; details: route intraperitoneal

SMILES	Activity [1]	inhibition [2]	Ki [3]	Activity [4]	inhibition [5]	inhibition [6]	Activity [7]	Ki [8]	Ki [9]	IC50 [10]	Activity [11]	Activity [12]	Time [13]	Time [14]
S=c1c2ncn3nc(-c4ccccc4)cc3c2c(C2CCCC2)nn1Cc1ccccc1	Non-toxic	37%	12.9 nM	Non-toxic	54%									
CCc1nc2c(=S)n(Cc3ccccc3)nc(C3CCCCC3)c2c2cc(-c3ccccc3)nn12	Non-toxic	0%		Non-toxic	42%									
CCc1nc2c(=O)n(Cc3ccccc3)nc(-c3cccs3)c2c2cc(-c3ccccc3)nn12	Non-toxic	65%		Non-toxic	30%	16%	inactive							
O=c1c2ncn3nc(-c4ccccc4)cc3c2c(C2CCCC2)nn1Cc1ccccc1	Non-toxic		32.3 nM	Non-toxic				64 nM	75.5 nM					
Cc1nc2c(=O)n(Cc3ccccc3)nc(-c3ccsc3)c2c2cc(-c3ccccc3)nn12	Non-toxic	57%		Non-toxic	37%	8%								
Cc1nc2c(=O)n(Cc3ccccc3)nc(C3CCCC3)c2c2cc(-c3ccccc3)nn12	Non-toxic	53%	6.2 nM	Non-toxic	41%					5.1 nM				
Cc1nc2c(=O)n(Cc3ccccc3)nc(C3CCCCC3)c2c2cc(-c3ccccc3)nn12	Non-toxic	7%	9.5 nM	Non-toxic	35%						57.8%	2.1%		
O=c1c2ncn3nc(-c4ccccc4)cc3c2c(-c2ccc(Cl)cc2)nn1Cc1ccccc1	Non-toxic	56%		Non-toxic	31%	26%								
Cc1nc2c(=O)n(Cc3ccccc3)nc(-c3ccc(Cl)cc3)c2c2cc(-c3ccccc3)nn12	Non-toxic	28%		Non-toxic	25%	24%								
O=c1c2ncn3nc(-c4ccccc4)cc3c2c(-c2cccnc2)nn1Cc1ccccc1	Non-toxic			Non-toxic	21%									
Cc1nc2c(=S)n(Cc3ccccc3)nc(C3CCCC3)c2c2cc(-c3ccccc3)nn12	Non-toxic	18%		Non-toxic	13%	51%								
Cc1nc2c(=S)n(Cc3ccccc3)nc(C3CCCCC3)c2c2cc(-c3ccccc3)nn12	Non-toxic	0%		Non-toxic	30%	33%								
CCc1nc2c(=O)n(Cc3ccccc3)nc(C3CCCC3)c2c2cc(-c3ccccc3)nn12	Non-toxic		3.5 nM	Non-toxic	43%				662 nM					
S=c1c2ncn3nc(-c4ccccc4)cc3c2c(C2CCCCC2)nn1Cc1ccccc1	Non-toxic	8%	9.5 nM	Non-toxic	31%						58.9%	4.8%		
CCCn1c(=O)c2[nH]c(C3CCCC3)nc2n(CCC)c1=O [1,3-DIPROPYL-8-CYCLOPENTYLXANTHINE [DPCPX]]													0.275 min	1.53 min
O=c1c2ncn3nc(-c4ccccc4)cc3c2c(C2CCCCC2)nn1Cc1ccccc1	Non-toxic	56%	172 nM	Non-toxic				308 nM						
O=c1c2ncn3nc(-c4ccccc4)cc3c2c(-c2cccs2)nn1Cc1ccccc1	Non-toxic			Non-toxic	16%	45%			51 nM					
CCc1nc2c(=S)n(Cc3ccccc3)nc(C3CCCC3)c2c2cc(-c3ccccc3)nn12	Non-toxic	35%	4.7 nM	Non-toxic	24%									
CCc1nc2c(=O)n(Cc3ccccc3)nc(-c3ccsc3)c2c2cc(-c3ccccc3)nn12	Non-toxic	41%		Non-toxic	36%	5%								
CCc1nc2c(=O)n(Cc3ccccc3)nc(-c3ccc(Cl)cc3)c2c2cc(-c3ccccc3)nn12	Non-toxic	10%		Non-toxic	51%	35%	inactive							
Cc1nc2c(=O)n(Cc3ccccc3)nc(-c3cccs3)c2c2cc(-c3ccccc3)nn12	Non-toxic			Non-toxic	15%	21%			2600 nM					
CCc1nc2c(=O)n(Cc3ccccc3)nc(C3CCCCC3)c2c2cc(-c3ccccc3)nn12	Non-toxic	0%	15.2 nM	Non-toxic	40%									
O=c1c2ncn3nc(-c4ccccc4)cc3c2c(-c2ccsc2)nn1Cc1ccccc1	Non-toxic			Non-toxic	24%	26%			69.2 nM					
